Experimental data taken from paper PMC7127107 (Bioorganic & Medicinal Chemistry, 2013).

What was measured:
PEDV SM98 strain [1] = experiment: Post-treatment antiviral assay; assay type: cell-based, porcine epidemic diarrhea virus; conditions: for IC50: Porcine epidemic diarrhea virus, Vero, read-out: Post-treatment IC50
Outline: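 Near-confluent Vero monolayers (1 × 10^5 cells/well) were infected with PEDV SM98 at MOI 0.01 for 1 h with occasional rocking. Inoculum was replaced by EMEM containing test compound (1–200 μM), in triplicate. After 72 h, viability was read by MTT (4 h, 37 °C; A540 minus 655 nm). IC50 came from regression analysis, and SI = CC50/IC50.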

PEDV SM98 strain [2] = experiment: Simultaneous-treatment antiviral assay; assay type: cell-based, porcine epidemic diarrhea virus; conditions: for IC50: Porcine epidemic diarrhea virus, Vero, read-out: Simultaneous-treatment IC50; for selectivity ratio at 72 h: African green monkey, Vero cells infected with PEDV SM98 strain
Outline: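 Test compound at various concentrations was premixed with PEDV SM98 (MOI 0.01) for 1 h at 4 °C. The mixture was put on near-confluent Vero monolayers (1 × 10^5 cells/well) for 1 h with occasional rocking, then replaced with fresh medium; triplicate wells. After 72 h, MTT was read (4 h, 37 °C; A540 minus 655 nm). IC50 came from regression analysis, and SI = CC50/IC50.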

[3] = Cytotoxicity in Vero cells; assay type: cell-based; conditions: African green monkey
Outline: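 Vero cells were seeded at 1 × 10^5 cells/well and grown for 48 h. They were then exposed for 72 h to twofold serial dilutions of test compound (5–600 μg/mL or μM). MTT was added for 4 h at 37 °C, and formazan was dissolved in 0.04 M HCl–isopropanol. Absorbance was read at 540 nm minus 655 nm background. CC50 came from regression analysis; experiments were run three times.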

PEDV (SM98 strain) [4] = experiment: Hemagglutination inhibition; assay type: cell-based, porcine epidemic diarrhea virus; conditions: 4 HAU PEDV, rabbit RBCs, 1 h room temperature
Outline: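 PEDV at 4 HAU was mixed with an equal volume of twofold serial dilutions of test compound in PBS (pH 7.4), with PBS alone as negative control, for 1 h at 4 °C. The mixture was combined with an equal volume of 1% rabbit RBC suspension and incubated 1 h at room temperature. Experiments were run three times.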

PEDV [5] = experiment: Western blot of viral spike; assay type: cell-based, porcine epidemic diarrhea virus
Outline: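 Vero cells at about 90% confluence were infected with PEDV at MOI 0.01 for 1 h, then cultured with 30 μM test compound or 0.5% DMSO. Cells were harvested at 6, 12, 18 and 24 h and lysed, and proteins were separated on Bis–Tris gels and blotted to nitrocellulose. Blots were probed with anti-S antibody (12 h, 4 °C) and HRP secondary, then developed by chemiluminescence; GAPDH served as loading control.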

PEDV (SM98 strain) [6] = experiment: Confocal immunofluorescence imaging of PEDV-infected Vero cells; assay type: cell-based, porcine epidemic diarrhea virus; conditions: 30 μM, 24 h
PEDV [7] = experiment: Quantitative real-time RT-PCR of intracellular viral RNA; assay type: cell-based, porcine epidemic diarrhea virus

Row | SMILES | IC50 (PEDV SM98 strain [1]) [µM] | IC50 (PEDV SM98 strain [2]) [µM] | Simultaneous-treatment IC50 (PEDV SM98 strain [2]; mixed with virus 0.01 MOI 1 h at 4 °C, Vero cells, 72 h) | CC50 at 72 h [3] [µM] | selectivity ratio at 72 h (PEDV SM98 strain [2]) | Minimum concentration that completely inhibited viral hemagglutination (PEDV (SM98 strain) [4]; listed as eckol (2)) [µM] | selectivity ratio at 72 h (PEDV SM98 strain [1]; African green monkey, Vero cells infected with PEDV SM98 strain) | Synthesis of viral proteins, late stage (PEDV [5]; 30 μM, 18 and 24 h) | Synthesis of viral proteins (S protein) (PEDV [5]; 5–50 μM, 24 h post-infection) | Number of fluorescence-positive, PEDV-infected cells (PEDV (SM98 strain) [6]) | Minimum concentration that completely inhibited viral hemagglutination (PEDV (SM98 strain) [4]; listed as dieckol (5)) [µM] | Viral RNA levels, early stage (PEDV [7]; 30 μM, 6 and 12 h after infection) | Viral RNA levels, late stage (PEDV [7]; 30 μM, 18 and 24 h after infection, vs untreated/infected cells (0.5% DMSO)) | Viral RNA levels relative to vehicle-treated cells (PEDV [7]; 50 μM, 24 h after infection, ORF3 gene normalized to GAPDH) | Effect on viral RNA levels (PEDV [7]; 5–50 μM, 24 h after infection)
1 | Oc1cc(O)cc(O)c1 [Compound 1, phloroglucinol] | > 200 | > 200 | did not show significant inhibitory effects | 374 ± 4 | – | – | – | – | – | – | – | – | – | – | –
2 | Oc1cc(O)cc(Oc2c(O)cc(O)c3c2Oc2c(O)cc(O)cc2O3)c1 [Compound 2, eckol] | > 200 | 22.5 ± 2.2 | – | 388.3 ± 2.6 | 17.2 | 3.8 to 5.4 | – | – | – | – | – | – | – | – | –
3 | Oc1cc(O)cc(Oc2c(O)cc(O)c3c2Oc2c(O)cc(Oc4c(O)cc(Oc5c(O)cc(O)c6c5Oc5c(O)cc(O)cc5O6)cc4O)cc2O3)c1 [Compound 5, dieckol] | 14.6 ± 1.3 | 16.6 ± 3 | – | 490.6 ± 1.6 | 29.5 | – | 33.6 | strongly inhibited | inhibited the synthesis of viral proteins | reduced the number of fluorescence-positive, PEDV-infected cells | 3.8 to 5.4 | largely unchanged | markedly decreased | 30–40% | significantly reduced viral RNA levels in dose-dependent manner
